Consider 38 compounds from ChEMBL document CHEMBL4007486, “Prospective Evaluation of Free Energy Calculations for the Prioritization of Cathepsin L Inhibitors” (J Med Chem, 2017).

In data set [1] the target is T1, Procathepsin L (Homo sapiens, UniProt P07711). Description: Inhibition of human Cathepsin L by fluorescence assay based Cheng-Prusoff equation analysis. The method in brief:
(§1)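 Fluorescence-based enzymatic assay against human cathepsin L, run as previously described. IC50 was measured, and Ki was then calculated from it with the Cheng-Prusoff equation.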

Data set [2] has as its target T1, Procathepsin L. As to the kind of experiment: Inhibition of human Cathepsin L. The procedure, abridged: as §1
Data set [3] in a line: Lipophilicity, logD of the compound. The class given is physicochemical. The conditions noted are these: octanol/water.

T1 sequence (P07711 whole entry): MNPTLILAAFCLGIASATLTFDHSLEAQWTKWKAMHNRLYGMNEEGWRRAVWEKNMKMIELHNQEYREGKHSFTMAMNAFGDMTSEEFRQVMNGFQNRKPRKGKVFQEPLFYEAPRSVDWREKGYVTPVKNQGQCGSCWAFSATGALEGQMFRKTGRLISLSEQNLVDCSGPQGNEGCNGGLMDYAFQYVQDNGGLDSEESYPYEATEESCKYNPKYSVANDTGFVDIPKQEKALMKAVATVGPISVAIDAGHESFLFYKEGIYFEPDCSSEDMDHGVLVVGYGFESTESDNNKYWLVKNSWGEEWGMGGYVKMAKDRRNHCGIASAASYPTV

Take `N#Cc1ncc(F)c(N(Cc2ccc3c(c2)OCO3)[C@H]2CC[C@H](C(F)(F)F)CC2)n1`: at Procathepsin L [1], the inhibitory constant (Ki) (in general, a measure of affinity in units of concentration, obtained from inhibition or displacement) is above 5100 nM.

`N#Cc1ncc(F)c(N(CCc2cccc(Br)c2)Cc2ccc3c(c2)OCO3)n1` gave a Ki on Procathepsin L [1] of 358 nM.

In the case of `N#Cc1ncc(F)c(N(Cc2ccc3c(c2)OCO3)C2CCCCC2)n1`, the inhibitory constant (Ki) at Procathepsin L [2] turned out to be 200 nM.

As for `CNCCc1cccc(N(Cc2ccc3c(c2)OCO3)c2nc(C#N)ncc2F)c1`, the Ki at Procathepsin L [1] is above 5100 nM.

As for `N#Cc1ncc(F)c(N(Cc2ccc3c(c2)OCO3)C2CCSCC2)n1`, in data set [3], the logD (in general, lipophilicity at a set pH, counting ionised and neutral species) was 3.61. Besides, the Ki on Procathepsin L [1] stood at 515 nM.

The compound `CC1(N(Cc2ccc3c(c2)OCO3)c2nc(C#N)ncc2F)CC1` showed a logD in data set [3] of 3.38. The compound further yielded a Ki at Procathepsin L [1] above 5100 nM.

`N#Cc1ncc(F)c(N(CCc2ccncc2)Cc2ccc3c(c2)OCO3)n1` came in with a logD in data set [3] of 3.15. This compound also yielded a Ki on Procathepsin L [1] of 505 nM.

For the compound `N#Cc1ncc(F)c(N(Cc2ccc3c(c2)OCO3)c2ccc(F)cc2)n1`, in data set [3], the logD was found to be 3.49. Also, the Ki on Procathepsin L [1] came out at 952 nM.

Turning to `N#Cc1ncc(F)c(N(CCCc2ccc(Cl)cc2)Cc2ccc3c(c2)OCO3)n1`, affinity at Procathepsin L [1] was put at a Ki of 27 nM.

As for `N#Cc1ncc(F)c(N(CCOc2ccc3ccccc3c2)Cc2ccc3c(c2)OCO3)n1`, the affinity on Procathepsin L [1], expressed as Ki, was 123 nM.

At Procathepsin L [1], `N#Cc1ncc(F)c(N(Cc2ccc3c(c2)OCO3)[C@H]2CC[C@@H](C(F)(F)F)CC2)n1` yielded an inhibition constant (Ki) of 3500 nM.

On to `COc1cccc(CCCN(Cc2ccc3c(c2)OCO3)c2nc(C#N)ncc2F)c1`, for which the Ki at Procathepsin L [1] is 30 nM.

In the case of `N#Cc1ncc(F)c(N(Cc2ccc3c(c2)OCO3)CC2CCCC2)n1`, at Procathepsin L [1], the affinity corresponds to a Ki of 12 nM.

At Procathepsin L [1], `N#Cc1ncc(F)c(N(Cc2ccc3c(c2)OCO3)c2cccc(OCc3ccccc3)c2)n1` had an inhibition constant Ki above 5100 nM.

Compound `N#Cc1ncc(F)c(N(CCOc2ccc(Cl)cc2)Cc2ccc3c(c2)OCO3)n1` registered a Ki at Procathepsin L [1] of 167 nM.

In turn, `N#Cc1ncc(F)c(N(Cc2ccc3c(c2)OCO3)c2ccccc2)n1` returned a log distribution coefficient (logD) in data set [3] of 3.44. Besides, at Procathepsin L [1], the inhibition constant Ki is 1800 nM.

Turning to `N#Cc1ncc(F)c(N(Cc2ccc3c(c2)OCO3)c2ccc(OCC3CC3)cc2)n1`, the Ki at Procathepsin L [1] is above 5100 nM.

Consider `N#Cc1cccc(CCN(Cc2ccc3c(c2)OCO3)c2nc(C#N)ncc2F)c1`, for which the logD in data set [3] worked out at 2.12. Further, the affinity at Procathepsin L [1], expressed as Ki, was 304 nM.

Regarding `N#Cc1ncc(F)c(N(CCC2CCOCC2)Cc2ccc3c(c2)OCO3)n1`, the logD in data set [3] is 3.46. Moreover, at Procathepsin L [1], the affinity corresponds to a Ki of 2790 nM.

With `N#Cc1ncc(F)c(N(CCc2ccc(F)cc2)Cc2ccc3c(c2)OCO3)n1`, at Procathepsin L [1], the inhibition constant Ki came out at 279 nM.

With `N#Cc1ncc(F)c(N(Cc2ccc3c(c2)OCO3)c2ccc(OCC(F)(F)F)cc2)n1`, the Ki on Procathepsin L [1] is above 5100 nM.

In turn, `CC(C)=CCN(Cc1ccc2c(c1)OCO2)c1nc(C#N)ncc1F` gave a Ki on Procathepsin L [1] of 1010 nM.

`N#Cc1ncc(F)c(N(CCCc2noc(-c3ccccc3)n2)Cc2ccc3c(c2)OCO3)n1` showed a Ki on Procathepsin L [1] of 91 nM.

As to `N#Cc1ncc(F)c(N(CCc2ccccc2)Cc2ccc3c(c2)OCO3)n1`, the Ki on Procathepsin L [1] turned out to be 217 nM.

In data set [3], `N#Cc1ncc(F)c(N(CCC(F)(F)F)Cc2ccc3c(c2)OCO3)n1` showed a logD of 3.16. The compound also gave an inhibitory constant (Ki) on Procathepsin L [1] of 25 nM.

With `CC(C)[C@H]1CC[C@@H](N(Cc2ccc3c(c2)OCO3)c2nc(C#N)ncc2F)CC1`, the logD in data set [3] is 2.74. Further, on Procathepsin L [1], the affinity, expressed as Ki, was 3020 nM.

The compound `N#Cc1ncc(F)c(N(CCc2ccsc2)Cc2ccc3c(c2)OCO3)n1` registered a Ki at Procathepsin L [1] of 671 nM.

With `N#Cc1ncc(F)c(N(CCOc2ccccc2)Cc2ccc3c(c2)OCO3)n1`, the Ki at Procathepsin L [1] is 77 nM.

At Procathepsin L [1], `N#Cc1ncc(F)c(N(Cc2ccc3c(c2)OCO3)c2ccc(Oc3cccnc3)cc2)n1` yielded an inhibitory constant (Ki) of 1020 nM.

As for `Cc1cc(OCCN(Cc2ccc3c(c2)OCO3)c2nc(C#N)ncc2F)cc(C)c1Cl`, the logD in data set [3] was found to be 2.32. The compound further showed a Ki at Procathepsin L [1] of 1430 nM.

In data set [3], `N#Cc1ncc(F)c(N(CCc2ccccn2)Cc2ccc3c(c2)OCO3)n1` showed a log distribution coefficient (logD) of 3.39. Further, the inhibition constant Ki at Procathepsin L [1] was 3860 nM.

In the case of `CSc1cccc(N(Cc2ccc3c(c2)OCO3)c2nc(C#N)ncc2F)c1`, the Ki at Procathepsin L [1] was 5100 nM.

On to `N#Cc1ncc(F)c(N(Cc2ccc3c(c2)OCO3)CC2CC2)n1`, for which the logD in data set [3] is 3.02. This compound gave an inhibition constant (Ki) on Procathepsin L [1] of 77 nM.

`N#Cc1nc(N2CCOCC2)nc(N(Cc2ccc(Cl)cc2)C2CCCCC2)n1`: on Procathepsin L [2], the Ki came out at 13 nM.

`Cc1nc2n(c(=O)c1CCN(Cc1ccc3c(c1)OCO3)c1nc(C#N)ncc1F)CCCC2`: the logD in data set [3] was found to be 2.96. Moreover, affinity at Procathepsin L [1] was put at a Ki of 1750 nM.

`N#Cc1ncc(F)c(N(Cc2ccccc2)Cc2ccc3c(c2)OCO3)n1` returned a Ki at Procathepsin L [1] above 5100 nM.

On to `N#Cc1ncc(F)c(N(Cc2ccc(Cl)cc2)Cc2ccc3c(c2)OCO3)n1`, for which, on Procathepsin L [1], the Ki was above 5100 nM.

The compound `Cc1nsc(N2CCC(N(Cc3ccc4c(c3)OCO4)c3nc(C#N)ncc3F)CC2)n1` gave a logD in data set [3] of 3.49. The Ki at Procathepsin L [1] turned out to be 411 nM.
